Test results as given in ChEMBL document CHEMBL1151781, “Selectivity of inhibitors of endocannabinoid biosynthesis evaluated by activity-based protein profiling” (Bioorg Med Chem Lett, 2008).
Activity calls are given as the source filed them. The calls are words filed in the database; no cut-off is given here.

What was measured:
[1] = target: T1, Lysophosphatidylserine lipase ABHD12 (Mus musculus) (UniProt Q99LR1); settings: Brain, 5 uM
T1 sequence (whole entry): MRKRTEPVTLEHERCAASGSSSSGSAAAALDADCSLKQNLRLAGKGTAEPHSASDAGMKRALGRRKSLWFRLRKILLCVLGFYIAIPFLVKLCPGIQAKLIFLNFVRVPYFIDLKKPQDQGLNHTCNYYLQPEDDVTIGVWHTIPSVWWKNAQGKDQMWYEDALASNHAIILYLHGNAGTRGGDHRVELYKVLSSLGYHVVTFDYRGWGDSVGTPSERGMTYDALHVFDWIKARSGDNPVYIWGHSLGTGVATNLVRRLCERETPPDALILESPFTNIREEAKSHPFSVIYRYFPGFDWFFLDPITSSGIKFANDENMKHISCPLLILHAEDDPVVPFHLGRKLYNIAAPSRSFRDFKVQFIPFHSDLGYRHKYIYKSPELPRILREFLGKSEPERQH

[2] = target: T2, Platelet-activating factor acetylhydrolase (Mus musculus) (UniProt Q60963); settings: Brain, 50 uM
T2 sequence (whole entry): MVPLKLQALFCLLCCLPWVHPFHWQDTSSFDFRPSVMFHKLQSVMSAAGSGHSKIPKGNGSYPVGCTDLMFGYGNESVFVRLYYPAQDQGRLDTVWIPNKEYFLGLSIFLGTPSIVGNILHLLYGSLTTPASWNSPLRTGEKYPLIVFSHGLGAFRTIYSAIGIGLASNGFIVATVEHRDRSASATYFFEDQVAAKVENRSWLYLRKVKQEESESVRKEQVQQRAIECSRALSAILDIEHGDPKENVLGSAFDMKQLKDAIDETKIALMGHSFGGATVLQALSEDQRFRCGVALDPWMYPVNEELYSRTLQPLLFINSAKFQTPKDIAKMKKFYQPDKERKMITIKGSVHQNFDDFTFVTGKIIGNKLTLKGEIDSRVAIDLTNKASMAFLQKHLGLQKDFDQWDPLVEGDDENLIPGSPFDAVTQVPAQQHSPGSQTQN

[3] = target: T3, Neutral cholesterol ester hydrolase 1 (Mus musculus) (UniProt Q8BLF1); assay: Inhibition of KIAA1363 in mouse brain assessed as reduction in spectral count at 50 uM treated for 30 mins by ABPP-MudPIT assay relative to control; type: tissue-based
T3 sequence (whole entry): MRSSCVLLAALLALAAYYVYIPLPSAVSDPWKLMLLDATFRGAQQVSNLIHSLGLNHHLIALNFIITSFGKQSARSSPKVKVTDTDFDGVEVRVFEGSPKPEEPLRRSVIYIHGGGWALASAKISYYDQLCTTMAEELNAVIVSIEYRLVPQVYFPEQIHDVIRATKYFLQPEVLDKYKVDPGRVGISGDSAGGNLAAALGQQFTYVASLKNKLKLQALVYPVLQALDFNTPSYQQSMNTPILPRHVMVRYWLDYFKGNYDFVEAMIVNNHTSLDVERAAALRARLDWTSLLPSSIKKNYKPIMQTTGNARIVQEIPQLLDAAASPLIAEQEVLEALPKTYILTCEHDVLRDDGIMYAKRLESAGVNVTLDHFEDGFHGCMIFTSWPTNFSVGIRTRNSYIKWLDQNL
Outline: (§1)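 Mouse brain proteome was treated with inhibitor at the stated single concentration, or DMSO as control, for 30 min. FP-biotin (5 μM) was then added for 120 min, followed by avidin enrichment and LC-MS (ABPP-MudPIT). Runs were in triplicate. Only hydrolases with >15 average spectral counts in control were quantified. Blockade is the percent reduction in average spectral counts versus DMSO; >60% defined a target.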

[4] = target: Diacylglycerol lipase-beta (Homo sapiens, UniProt Q8NCG7); assay: Inhibition of human recombinant DAGLbeta overexpressed in african green monkey COS7 cells; type: cell-based, COS-7
[5] = target: Acetylcholinesterase (Mus musculus) (UniProt P21836); assay: Inhibition of AChE in mouse brain by LC-MS analysis; type: tissue-based
[6] = target: Hormone-sensitive lipase (Mus musculus) (UniProt P54310); assay: Inhibition of HSL in mouse brain assessed as reduction in spectral count at 50 uM treated for 30 mins by ABPP-MudPIT assay relative to control; type: tissue-based
Outline: as §1

[7] = target: Acetylcholinesterase (Mus musculus) (UniProt P21836); assay: Inhibition of AChE in mouse brain assessed as reduction in spectral count at 5 uM treated for 30 mins by ABPP-MudPIT assay relative to control; type: tissue-based
Outline: as §1

[8] = target: T4, Fatty-acid amide hydrolase 1 (Mus musculus) (UniProt O08914); assay: Inhibition of FAAH in mouse brain assessed as reduction in spectral count at 50 uM treated for 30 mins by ABPP-MudPIT assay relative to control; type: tissue-based
T4 sequence (whole entry): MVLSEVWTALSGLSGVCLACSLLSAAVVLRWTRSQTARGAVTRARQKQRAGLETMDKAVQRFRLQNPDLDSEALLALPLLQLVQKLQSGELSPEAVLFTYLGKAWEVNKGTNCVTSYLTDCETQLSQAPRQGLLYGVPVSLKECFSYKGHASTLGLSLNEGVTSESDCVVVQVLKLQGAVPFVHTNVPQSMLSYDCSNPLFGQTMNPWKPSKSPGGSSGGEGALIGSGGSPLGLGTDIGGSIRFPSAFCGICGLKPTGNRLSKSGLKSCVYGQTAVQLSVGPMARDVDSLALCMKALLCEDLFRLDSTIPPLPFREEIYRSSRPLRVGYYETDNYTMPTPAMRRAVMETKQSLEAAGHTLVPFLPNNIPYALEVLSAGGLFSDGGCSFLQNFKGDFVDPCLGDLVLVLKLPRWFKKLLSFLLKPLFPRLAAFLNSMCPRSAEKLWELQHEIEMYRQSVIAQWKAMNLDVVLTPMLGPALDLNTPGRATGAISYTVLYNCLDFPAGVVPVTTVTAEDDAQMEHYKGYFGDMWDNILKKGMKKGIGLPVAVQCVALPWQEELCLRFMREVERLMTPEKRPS
Outline: as §1

[9] = target: Diacylglycerol lipase-alpha (Homo sapiens, UniProt Q9Y4D2); assay: Inhibition of human recombinant DAGLalpha overexpressed in african green monkey COS7 cells; type: cell-based, COS-7
[10] = target: T2, Platelet-activating factor acetylhydrolase (Mus musculus); assay: Inhibition of PLA2g7 in mouse brain assessed as reduction in spectral count at 5 uM treated for 30 mins by ABPP-MudPIT assay relative to control; type: tissue-based
Outline: as §1

Acetylcholinesterase (Mus musculus), sequence (P21836 whole entry): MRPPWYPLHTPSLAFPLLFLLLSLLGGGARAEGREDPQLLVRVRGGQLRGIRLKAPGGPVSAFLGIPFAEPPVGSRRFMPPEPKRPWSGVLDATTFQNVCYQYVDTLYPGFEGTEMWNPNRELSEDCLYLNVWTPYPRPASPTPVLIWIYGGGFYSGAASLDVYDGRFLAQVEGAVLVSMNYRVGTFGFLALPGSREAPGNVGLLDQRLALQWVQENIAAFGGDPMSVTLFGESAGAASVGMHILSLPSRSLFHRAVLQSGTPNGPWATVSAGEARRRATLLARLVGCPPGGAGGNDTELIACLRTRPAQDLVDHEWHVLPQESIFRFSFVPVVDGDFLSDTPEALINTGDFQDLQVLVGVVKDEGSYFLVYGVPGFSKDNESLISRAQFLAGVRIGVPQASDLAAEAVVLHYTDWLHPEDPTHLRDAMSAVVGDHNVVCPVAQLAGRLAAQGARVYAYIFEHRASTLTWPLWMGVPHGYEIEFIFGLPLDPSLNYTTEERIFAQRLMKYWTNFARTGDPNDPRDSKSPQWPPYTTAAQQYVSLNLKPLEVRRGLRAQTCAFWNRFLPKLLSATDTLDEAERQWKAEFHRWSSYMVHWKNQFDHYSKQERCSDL
Diacylglycerol lipase-alpha, sequence (Q9Y4D2 whole entry): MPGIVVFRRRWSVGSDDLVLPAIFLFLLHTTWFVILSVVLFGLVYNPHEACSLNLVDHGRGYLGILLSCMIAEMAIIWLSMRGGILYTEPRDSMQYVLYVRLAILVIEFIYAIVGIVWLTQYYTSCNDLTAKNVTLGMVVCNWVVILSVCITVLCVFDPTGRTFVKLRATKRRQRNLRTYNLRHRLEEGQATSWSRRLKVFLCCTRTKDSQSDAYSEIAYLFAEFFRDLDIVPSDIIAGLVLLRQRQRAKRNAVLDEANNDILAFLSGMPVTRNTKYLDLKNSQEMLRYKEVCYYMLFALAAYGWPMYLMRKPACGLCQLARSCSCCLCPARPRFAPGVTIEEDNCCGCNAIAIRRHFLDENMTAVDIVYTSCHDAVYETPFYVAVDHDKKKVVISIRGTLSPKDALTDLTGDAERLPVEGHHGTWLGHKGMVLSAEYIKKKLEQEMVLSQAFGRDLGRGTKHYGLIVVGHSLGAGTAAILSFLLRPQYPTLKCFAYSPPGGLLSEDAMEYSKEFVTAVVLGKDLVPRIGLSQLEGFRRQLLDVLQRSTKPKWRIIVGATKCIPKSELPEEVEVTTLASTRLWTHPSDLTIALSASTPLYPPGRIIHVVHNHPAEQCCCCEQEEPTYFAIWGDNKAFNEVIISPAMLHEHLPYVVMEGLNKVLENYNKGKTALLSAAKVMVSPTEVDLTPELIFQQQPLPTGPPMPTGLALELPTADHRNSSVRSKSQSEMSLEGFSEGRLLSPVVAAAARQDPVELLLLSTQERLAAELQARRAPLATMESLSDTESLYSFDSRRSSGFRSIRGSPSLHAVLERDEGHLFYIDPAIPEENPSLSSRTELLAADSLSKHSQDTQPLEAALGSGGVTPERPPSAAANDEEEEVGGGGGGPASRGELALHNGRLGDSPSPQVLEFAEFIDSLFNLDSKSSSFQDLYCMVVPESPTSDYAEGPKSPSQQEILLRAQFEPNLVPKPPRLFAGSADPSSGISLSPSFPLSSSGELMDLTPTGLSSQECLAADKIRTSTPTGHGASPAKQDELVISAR
Diacylglycerol lipase-beta, sequence (Q8NCG7 whole entry): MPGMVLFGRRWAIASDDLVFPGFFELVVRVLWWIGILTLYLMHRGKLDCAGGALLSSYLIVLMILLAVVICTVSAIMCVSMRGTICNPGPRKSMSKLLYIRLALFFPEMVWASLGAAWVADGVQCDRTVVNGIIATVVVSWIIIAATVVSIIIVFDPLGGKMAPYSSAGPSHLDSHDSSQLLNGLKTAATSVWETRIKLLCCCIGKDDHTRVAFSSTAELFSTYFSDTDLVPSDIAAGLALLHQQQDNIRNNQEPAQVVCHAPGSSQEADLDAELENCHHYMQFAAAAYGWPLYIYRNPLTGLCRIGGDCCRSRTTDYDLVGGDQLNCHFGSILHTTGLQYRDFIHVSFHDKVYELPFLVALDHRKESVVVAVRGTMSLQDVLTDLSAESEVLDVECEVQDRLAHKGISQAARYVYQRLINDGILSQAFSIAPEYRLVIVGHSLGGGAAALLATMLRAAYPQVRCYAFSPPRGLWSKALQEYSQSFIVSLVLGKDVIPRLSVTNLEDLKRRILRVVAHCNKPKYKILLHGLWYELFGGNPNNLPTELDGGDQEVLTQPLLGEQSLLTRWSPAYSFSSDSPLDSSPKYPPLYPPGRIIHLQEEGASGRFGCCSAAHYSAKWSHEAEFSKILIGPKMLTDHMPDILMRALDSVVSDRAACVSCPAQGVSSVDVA
Hormone-sensitive lipase (Mus musculus), sequence (P54310 whole entry): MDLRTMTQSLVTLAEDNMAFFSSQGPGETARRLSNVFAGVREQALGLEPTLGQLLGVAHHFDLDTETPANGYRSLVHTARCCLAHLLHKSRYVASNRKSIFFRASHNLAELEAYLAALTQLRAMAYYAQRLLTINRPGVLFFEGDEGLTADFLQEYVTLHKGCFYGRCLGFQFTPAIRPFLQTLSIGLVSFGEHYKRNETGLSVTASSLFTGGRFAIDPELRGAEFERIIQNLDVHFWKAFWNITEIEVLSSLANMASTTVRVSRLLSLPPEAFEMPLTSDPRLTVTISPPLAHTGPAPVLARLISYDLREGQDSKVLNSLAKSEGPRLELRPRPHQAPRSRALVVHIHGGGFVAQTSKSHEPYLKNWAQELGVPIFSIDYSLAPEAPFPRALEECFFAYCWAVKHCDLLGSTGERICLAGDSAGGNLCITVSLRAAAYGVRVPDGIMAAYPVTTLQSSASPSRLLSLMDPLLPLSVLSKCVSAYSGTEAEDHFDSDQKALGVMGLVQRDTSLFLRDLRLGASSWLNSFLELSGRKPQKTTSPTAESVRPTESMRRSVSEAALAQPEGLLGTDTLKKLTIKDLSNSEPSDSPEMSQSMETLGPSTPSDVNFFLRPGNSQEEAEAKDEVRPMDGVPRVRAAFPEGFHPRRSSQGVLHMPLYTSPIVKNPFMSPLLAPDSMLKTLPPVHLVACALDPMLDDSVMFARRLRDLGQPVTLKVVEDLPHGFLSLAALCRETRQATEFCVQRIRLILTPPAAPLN

Structure (SMILES) | inhibition [1] [%] | inhibition [2] [%] | inhibition [3] [%] | IC50 [4] [nM] | Activity [5] | inhibition [6] [%] | inhibition [7] [%] | inhibition [8] [%] | IC50 [9] [nM] | inhibition [10] [%]
CCCCCCCCCCC[C@@H](C[C@@H]1OC(=O)[C@H]1CCCCCC)OC(=O)[C@H](CC(C)C)NC=O [ORLISTAT] | > 60 | > 60 |  |  |  |  |  |  |  | 
O=C(NCCCCCCNC(=O)ON=C1CCCCC1)ON=C1CCCCC1 |  |  | > 60 | 60 | Active | < 60 | > 60 | > 60 | 60 | > 60
